Converted amounts (≈) assume the structure as drawn. The source made the active and inactive calls. The calls are words filed in the database; no cut-off is given here.

One series has as its system Salmonella enterica. The series can be described thus: Bactericidal activity against Salmonella enterica in aerobic condition. It counts as functional, organism-based. The method, boiled down: (§1)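 MH broth; log-phase bacteria (OD600 ~0.6) diluted to ~10^5 bacteria/mL and exposed to two-fold serial dilutions (0–500 µM; 0.2% DMSO final as vehicle control) at 37 °C, aerobic, 18–24 h. MIC is the lowest concentration preventing visible growth (OD600). MBC is found by streaking 10 µL from no-growth wells onto agar; the MBC is the concentration where ≤1 colony grew. n = 3.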

In series [1] the test system is Klebsiella variicola. The series can be described thus: Antimicrobial activity against Klebsiella variicola after 18 to 24 hrs in aerobic condition by two-fold serial dilutions method. It is filed as functional. The method, boiled down:
(§2)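 Colonies grown overnight (~16 h) in Mueller-Hinton broth at 37 °C, 200 rpm, diluted 1/100 and grown to log phase (OD600 ~0.6), then diluted to ~10^5 bacteria/mL. Exposed to 0 to 500 µM in 1:2 series (0.2% DMSO final control), aerobic, 37 °C, 18–24 h. OD600 read; MIC = lowest concentration without visible growth; n = 3.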

The test system of another series is Helicobacter pylori. Nature of the series: Antimicrobial activity against Helicobacter pylori after 18 to 24 hrs in anaerobic condition by two-fold serial dilutions method. It is filed as functional. The gist of the method: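 Mueller-Hinton broth preculture grown to log phase (OD600 ~0.6), diluted to ~10^5 bacteria/mL. Serial 1:2 dilutions 0 to 500 µM, 0.2% DMSO final control. Incubated at 37 °C for 18–24 h under anaerobic conditions from a gas-pack system; OD600 read; MIC = lowest concentration without visible growth; triplicate.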

In series [2] the test system is Vibrio alginolyticus. Nature of the series: Antimicrobial activity against Vibrio alginolyticus after 18 to 24 hrs in aerobic condition by two-fold serial dilutions method. It is filed as functional. The gist of the method:
as §2

The test system of a further series is Arthrobacter gandavensis. Nature of the series: Antimicrobial activity against Arthrobacter gandavensis after 18 to 24 hrs in aerobic condition by two-fold serial dilutions method. It counts as functional. The gist of the method:
as §2

Series [3] has as its system Vibrio alginolyticus. The series can be described thus: Bactericidal activity against Vibrio alginolyticus in aerobic condition. It counts as functional, organism-based. The method, boiled down:
as §1

The next series deals with Clostridium perfringens. The series can be described thus: Induction of cell membrane permeability in Clostridium perfringens assessed as membrane integrity after 240 mins in anaerobic condition by propidium iodide staining-based assay relative to control. It is filed as functional. The method, boiled down:
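Log-phase bacteria resuspended in PBS at about 10^9/mL with propidium iodide 60 µM final, mixed 1:1 with two-fold serial dilutions of compound. Fluorescence (ex 530/em 590 nm) recorded over 240 min at 37 °C anaerobically. Normalised to CTAB 300 µM or nisin at 5× MIC (100% permeabilization); DMSO as vehicle. Triplicate.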

A further series has as its system Vibrio diabolicus. The series can be described thus: Bactericidal activity against Vibrio diabolicus in aerobic condition. It counts as functional, organism-based. The method, boiled down: as §1
A further series concerns Shigella flexneri. Nature of the series: Bactericidal activity against Shigella flexneri in aerobic condition. It counts as functional, organism-based. The method, boiled down:
as §1

The test system of a further series is Lactococcus lactis. The series can be described thus: Antimicrobial activity against Lactococcus lactis after 18 to 24 hrs in aerobic condition by two-fold serial dilutions method. It is filed as functional. The gist of the method: as §2
Series [4] in a line: Therapeutic index, ratio of IC50 for human BEAS2B cells to MIC for methicillin-resistant Staphylococcus aureus. It is filed as toxicity. As to conditions: read-out: TI. The gist of the method:
(§3)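 IC50 measured on confluent normal human BEAS-2B or IMR-90 cells (DMEM, 10% FCS) after 48 h exposure with DMSO 0.2% as control. Resazurin read after 4 h (ex 530/em 590 nm), normalised to DMSO-treated cells. Index obtained by comparing this IC50 with the bacterial MIC.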

The subject of a further series is Staphylococcus aureus. The series can be described thus: Bactericidal activity against methicillin-resistant Staphylococcus aureus in aerobic condition. It is filed as functional, organism-based.
The next series relates to Aspergillus flavus. The series can be described thus: Fungicidal activity against Aspergillus flavus. It counts as functional, organism-based. The gist of the method:
(§4)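 Filamentous fungi grown on potato dextrose agar and tested in RPMI medium with two-fold serial dilutions (0–500 µM, 0.2% DMSO final). Plates held at room temperature for 2 to 5 days, then OD600 read; MIC taken as the lowest concentration with no visible growth. The fungicidal endpoint is ≤1 colony after streaking 10 µL of no-growth wells on agar. n = 3.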

A further series concerns Fusarium oxysporum. Nature of the series: Antifungal activity against Fusarium oxysporum after 2 to 5 days by two-fold serial dilutions method. It is filed as functional. The method, boiled down: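 Broth two-fold serial dilution MIC, 0 to 500 µM (1:2 steps), from 200 mM DMSO stocks; 0.2% DMSO final as vehicle control. Inoculum about 10^5 cells/mL. Strains maintained on potato dextrose agar and in RPMI medium. Plates held at room temperature for 2 to 5 days, OD600 read; MIC = lowest concentration preventing visible growth; independent triplicate.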

The subject of series [5] is Klebsiella variicola. Nature of the series: Bactericidal activity against Klebsiella variicola in aerobic condition. It is filed as functional, organism-based. The gist of the method:
(§5)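 From the MIC plates, 10 µL from each well without growth was streaked onto agar suited to the organism and incubated under that organism's growth conditions. Colonies were then counted; MBC = lowest concentration allowing ≤1 colony, i.e. killing 99.9% of bacteria.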

For a further series, the system named is Stachybotrys chartarum. The series can be described thus: Fungicidal activity against Stachybotrys chartarum. It is filed as functional, organism-based. The method, boiled down: as §4
The subject of a further series is Enterococcus faecalis. Nature of the series: Antimicrobial activity against Enterococcus faecalis after 18 to 24 hrs in anaerobic condition by two-fold serial dilutions method. It counts as functional. The method, boiled down:
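BHI preculture at 37 °C brought to log phase (OD600 ~0.6), then ~10^5 bacteria/mL exposed to 0 to 500 µM (1:2 dilutions, 0.2% DMSO final control). Anaerobic conditions from a gas-pack system, 37 °C, 18–24 h. OD600 read; MIC = lowest concentration with no visible growth; n = 3.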

For a further series, the system named is Clostridium botulinum. Nature of the series: Bactericidal activity against Clostridium botulinum in anaerobic condition. It is filed as functional, organism-based.
In series [6] the test system is Blautia producta. Nature of the series: Antimicrobial activity against Clostridium coccoides after 18 to 24 hrs in anaerobic condition by two-fold serial dilutions method. It counts as functional. The gist of the method: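 Precultures in BHI broth at 37 °C in an anaerobic cabinet, grown to log phase (OD600 ~0.6), then seeded at ~10^5 bacteria/mL. Two-fold dilutions from 0 to 500 µM, 0.2% DMSO final as control. Plates incubated anaerobically at 37 °C for 18–24 h, OD600 read; MIC = lowest concentration giving no visible growth; independent triplicate.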

Series [7] relates to Blautia producta. The series can be described thus: Bactericidal activity against Clostridium coccoides in anaerobic condition. It is filed as functional, organism-based. The method, boiled down:
as §5

In a further series the test system is Aspergillus niger. Nature of the series: Fungicidal activity against Aspergillus niger after 48 hrs. It is filed as functional, organism-based. The method, boiled down: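 A. niger in RPMI medium, two-fold serial dilutions 0–500 µM (0.2% DMSO final). Incubation at 35 °C for 48 h; OD600 read, MIC as the lowest concentration with no visible growth. Killing concentration determined by streaking 10 µL from no-growth wells on agar, where ≤1 colony grew. Triplicate.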

Series [8] is described as follows: Therapeutic index, ratio of IC50 for human IMR90 cells to MIC for Clostridium perfringens. It counts as toxicity. Particulars: read-out: TI. The gist of the method:
as §3

As a reminder, the MIC is the lowest concentration found to suppress growth. A lower MIC goes with a more susceptible organism. For the compound `O=C1/C(=C/c2ccc(F)cc2)Oc2cc(O)cc(O)c21`, the outcome in the series with Salmonella enterica, with Vibrio alginolyticus [3], in the series on Vibrio diabolicus, in the series with Shigella flexneri, in the series on Staphylococcus aureus and with Aspergillus flavus was Active. The outcome in the series with Klebsiella variicola [5], in the series on Stachybotrys chartarum, in the series on Clostridium botulinum, with Blautia producta [7] and in the series with Aspergillus niger was Active. Moreover, the minimum inhibitory concentration (MIC) against Klebsiella variicola [1] is greater than 500 µM; in the series with Helicobacter pylori, greater than 500 µM; against Vibrio alginolyticus [2], 125 µM (≈ 34 µg/mL); against Arthrobacter gandavensis, 15.6 µM (≈ 4.25 µg/mL); in the series on Lactococcus lactis, 15.6 µM (≈ 4.25 µg/mL); against Fusarium oxysporum it was greater than 500 µM. In addition, the MIC in the series with Enterococcus faecalis was 125 to 250 µM (≈ 34 to 68.1 µg/mL); against Blautia producta [6] it was greater than 500 µM. For the same compound, in the series on Clostridium perfringens, the result was inactive. For the same compound, the selectivity ratio in series [4] came to 76.

Consider `COc1cc(/C=C2\Oc3cc(O)cc(O)c3C2=O)ccc1OCc1ccccc1`, for which the outcome in the series with Salmonella enterica, in the series with Vibrio alginolyticus [3], with Vibrio diabolicus, with Shigella flexneri, in the series with Staphylococcus aureus and with Aspergillus flavus was Active. Further, the outcome with Klebsiella variicola [5], with Stachybotrys chartarum, in the series on Clostridium botulinum, with Blautia producta [7] and in the series with Aspergillus niger was Active. Also, the minimal inhibitory concentration (MIC) in the series on Klebsiella variicola [1] is greater than 500 µM; against Helicobacter pylori, 15.6 µM (≈ 6.09 µg/mL); with Vibrio alginolyticus [2], 3.9 µM (≈ 1.52 µg/mL); with Arthrobacter gandavensis, 31.2 µM (≈ 12.2 µg/mL); in the series on Lactococcus lactis it was 31.2 µM (≈ 12.2 µg/mL); in the series on Fusarium oxysporum, greater than 500 µM. For the same compound, the MIC against Enterococcus faecalis was 15.6 to 31.2 µM (≈ 6.09 to 12.2 µg/mL); against Blautia producta [6], 250 µM (≈ 97.6 µg/mL). Moreover, in the series on Clostridium perfringens, the Activity is listed as 30%.

Turning to `O=C1/C(=C/c2ccccc2)Oc2cc(O)cc(O)c21`, the outcome with Salmonella enterica, in the series on Vibrio alginolyticus [3], in the series with Vibrio diabolicus, in the series on Shigella flexneri, with Staphylococcus aureus and with Aspergillus flavus was Active. The outcome in the series on Klebsiella variicola [5], in the series with Stachybotrys chartarum, in the series with Clostridium botulinum, in the series with Blautia producta [7] and with Aspergillus niger was Active. The MIC against Klebsiella variicola [1] is greater than 500 µM; against Helicobacter pylori, 15.6 µM (≈ 3.97 µg/mL); in the series with Vibrio alginolyticus [2], 31.2 µM (≈ 7.95 µg/mL); against Arthrobacter gandavensis it was 31.2 µM (≈ 7.95 µg/mL); against Lactococcus lactis, 15.6 µM (≈ 3.97 µg/mL); in the series with Fusarium oxysporum, greater than 500 µM. For the same compound, the MIC was 15.6 µM (≈ 3.97 µg/mL) against Enterococcus faecalis and 500 µM (≈ 127 µg/mL) in the series on Blautia producta [6]. Besides, in the series with Clostridium perfringens, the outcome was inactive. The selectivity ratio in series [8] came out at 32.

Source of the values: ChEMBL document CHEMBL4400513, “Aurone derivatives as promising antibacterial agents against resistant Gram-positive pathogens” (Eur J Med Chem, 2019).
